Results on 9 molecules are retold here after ChEMBL document CHEMBL4477241, “Structure-Activity Relationship Studies for Enhancer of Zeste Homologue 2 (EZH2) and Enhancer of Zeste Homologue 1 (EZH1) Inhibitors” (J Med Chem, 2016).

pIC50: −log10 of the molar value. Where only a bound is given, the exact number is not on record here.

Test [1] concerns the target T1, Histone-lysine N-methyltransferase EZH1 (Homo sapiens, UniProt Q92800).
T1 sequence (Q92800 whole entry): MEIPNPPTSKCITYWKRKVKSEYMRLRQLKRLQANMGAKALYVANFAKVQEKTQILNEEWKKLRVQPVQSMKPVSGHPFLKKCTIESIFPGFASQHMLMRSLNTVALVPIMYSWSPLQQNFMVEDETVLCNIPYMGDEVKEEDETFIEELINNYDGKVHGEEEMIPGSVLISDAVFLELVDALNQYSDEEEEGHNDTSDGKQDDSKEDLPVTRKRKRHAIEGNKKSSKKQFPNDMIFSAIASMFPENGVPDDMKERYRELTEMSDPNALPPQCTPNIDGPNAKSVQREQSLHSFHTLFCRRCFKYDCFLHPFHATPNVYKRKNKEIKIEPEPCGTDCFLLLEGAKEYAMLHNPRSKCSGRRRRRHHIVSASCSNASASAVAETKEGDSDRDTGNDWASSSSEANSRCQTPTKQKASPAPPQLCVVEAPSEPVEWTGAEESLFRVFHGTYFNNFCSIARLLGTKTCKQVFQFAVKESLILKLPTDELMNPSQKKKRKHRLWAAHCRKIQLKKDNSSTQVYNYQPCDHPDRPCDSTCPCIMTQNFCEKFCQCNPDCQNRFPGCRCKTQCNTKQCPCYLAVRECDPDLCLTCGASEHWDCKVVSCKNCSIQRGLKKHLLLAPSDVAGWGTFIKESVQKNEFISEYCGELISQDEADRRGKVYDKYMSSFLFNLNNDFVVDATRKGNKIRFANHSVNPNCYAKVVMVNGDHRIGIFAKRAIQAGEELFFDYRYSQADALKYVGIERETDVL
Nature of the test: Inhibition of EZH1 histone methyltransferase activity of EZH1/EED/SUZ12/RBBP4/AEBP2 protein complex (unknown origin) using histone H3 peptide as substrate (21 to 44 residues) in presence of [3H]-S-adenosylmethionine after 2 hrs by scintillation proximity assay. In outline:
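10 nM EZH1 pentameric complex with 4 μM 3H-SAM and 1 μM biotinylated H3(21–44) in 20 mM Tris-HCl pH 8, 5 mM DTT, 0.01% Triton X-100. Reaction run 1 h at 23 °C, stopped with guanidine hydrochloride, then captured 2 h on a streptavidin flash plate. Counts normalized to no-compound (100%) and no-enzyme (0%) controls.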
In general terms: Scintillation proximity formats need no separation of bound from free tracer.

Test [2] deals with Histone-lysine N-methyltransferase EZH2 (Homo sapiens, UniProt O75530+Q15022+Q15910). The test can be described thus: Inhibition of EZH2 histone methyltransferase activity of EZH2/EED/SUZ12 protein complex (unknown origin) using histone H3 peptide as substrate (21 to 44 residues) in presence of [3H]-S-adenosylmethionine after 2 hrs by scintillation proximity assay. A digest of the protocol: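 20 nM EZH2 trimeric complex with 2 μM 3H-SAM and 1 μM biotinylated H3(21–44) in 20 mM Tris-HCl pH 8, 5 mM DTT, 0.01% Triton X-100. Incubated 1 h at 23 °C, quenched with guanidine hydrochloride, then 2 h streptavidin flash-plate capture. Activity scaled between no-compound and no-enzyme counts.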
Sequence of Histone-lysine N-methyltransferase EZH2 (Q15910 whole entry, the tested form may be a part, one chain of several): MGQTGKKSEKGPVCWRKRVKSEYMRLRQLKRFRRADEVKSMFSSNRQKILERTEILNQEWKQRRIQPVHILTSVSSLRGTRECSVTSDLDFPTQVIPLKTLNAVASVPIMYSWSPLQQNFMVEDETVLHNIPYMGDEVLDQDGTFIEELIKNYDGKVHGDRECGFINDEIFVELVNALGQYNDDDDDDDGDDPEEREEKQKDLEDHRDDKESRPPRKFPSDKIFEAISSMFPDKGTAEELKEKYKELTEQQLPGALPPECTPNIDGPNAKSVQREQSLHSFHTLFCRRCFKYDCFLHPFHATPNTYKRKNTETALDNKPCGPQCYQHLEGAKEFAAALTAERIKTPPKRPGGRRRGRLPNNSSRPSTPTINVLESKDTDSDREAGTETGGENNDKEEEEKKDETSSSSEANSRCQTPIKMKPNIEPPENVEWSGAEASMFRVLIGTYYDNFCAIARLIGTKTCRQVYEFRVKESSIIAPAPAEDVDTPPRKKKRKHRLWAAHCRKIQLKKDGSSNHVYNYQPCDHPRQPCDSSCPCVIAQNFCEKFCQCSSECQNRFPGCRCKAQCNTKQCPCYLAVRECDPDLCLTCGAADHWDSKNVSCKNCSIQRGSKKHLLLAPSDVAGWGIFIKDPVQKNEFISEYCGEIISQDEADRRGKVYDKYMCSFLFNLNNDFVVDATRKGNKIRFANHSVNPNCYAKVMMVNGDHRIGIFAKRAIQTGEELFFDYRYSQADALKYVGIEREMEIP

Regarding `CCCc1cc(C)[nH]c(=O)c1CNC(=O)c1cc(-c2ccc(C(F)(F)F)cn2)cc2c1cnn2C(C)C`, the negative-log IC50 (pIC50) (commonly the negative decadic logarithm of the IC50, by convention in mol/L) is under 5.30 in test [1] and 7.19 in test [2].

In the case of `CCCc1cc(C)[nH]c(=O)c1CNC(=O)c1cc(N2CCCNCC2)cc2c1cnn2C(C)C`, the pIC50 was under 5.60 in test [1] and 7.38 in test [2].

Take `CCCc1cc(C)[nH]c(=O)c1CNC(=O)c1cc(NC2CCNCC2)cc2c1cnn2C(C)C`: the results for the negative-log IC50 (pIC50) in test [1] and in test [2] were under 5.90 and 7.59, respectively.

Take `CCc1cc(C)[nH]c(=O)c1CNC(=O)c1cc(-c2ccc(N3CCN(C(C)C)CC3)nc2)cc2c1cnn2C(C)C`: the pIC50 is 6.09 in test [1] and 7.92 in test [2].

On to `CCCCc1cc(C)[nH]c(=O)c1CNC(=O)c1cc(-c2ccc(N3CCN(C(C)C)CC3)nc2)cc2c1cnn2C(C)C`, for which the negative logarithm of the IC50 (pIC50) is 6.80 in test [1] and over 8.00 in test [2].

Take `CCCc1cc(C)[nH]c(=O)c1CNC(=O)c1cc(C2CCNCC2)cc2c1cnn2C(C)C`: the pIC50 in test [1] was 6.21; in test [2], 7.96.

On to `CCCc1cc(C)[nH]c(=O)c1CNC(=O)c1cc(N2CCNCC2)cc2c1cnn2C(C)C`, for which the pIC50 in test [1] is 6.06; in test [2] it was 7.77.

Regarding `CCCc1cc(C)[nH]c(=O)c1CNC(=O)c1cc(Br)cc2c1cnn2C(C)C`, the negative-log IC50 (pIC50) is under 5.30 in test [1] and 7.46 in test [2].

On to `CCCc1cc(C)[nH]c(=O)c1CNC(=O)c1cc(-c2ccc(F)cn2)cc2c1cnn2C(C)C`, for which the pIC50 in test [1] was 6.11; in test [2], 7.66.
